Test results reported in ChEMBL document CHEMBL1212693, “Dorsomorphin inhibits BMP signals required for embryogenesis and iron metabolism” (Nat Chem Biol, 2008).
Active and inactive are the calls of the source. The rule behind the calls is not given here.

Columns and labels:
Danio rerio [1] = organism: Danio rerio; assay: Inhibition of BMPR1 in zebrafish assessed as penetrance of moderate embryonic axis dorsalization at 10 uM treated at 2 to 8 hrs post-fertilization measured at 48 hrs; design: scale not given: the % may be the effect or the level left
Summary of the method: (§1)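 Compound added at the stated times and concentrations. Gross morphology scored visually at up to 48 h.p.f. for dorsalization of the embryonic axis.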

Danio rerio [2] = organism: Danio rerio; assay: Inhibition of BMPR1 in zebrafish assessed as penetrance of mild embryonic axis dorsalization at 5 uM treated at 3 hrs post-fertilization measured at 48 hrs; design: scale not given: the % may be the effect or the level left; summary of the method: as §1
Mus musculus [3] = organism: Mus musculus; assay: Inhibition of BMPR1-mediated Smad-1 phosphorylation in BMP2-stimulated mouse BMPR2 deficient PASMC at 4 uM treated 30 mins before BMP2 challenge measured after 30 mins by immunoblot analysis
Summary of the method: (§2)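 PASMCs (wild-type or BMPR-II–deficient) were kept 24 h in RPMI with 0.5% FCS, preincubated 30 min with compound or vehicle, then stimulated 30 min with recombinant BMP (10 ng ml−1). Extracts in SDS-lysis buffer were immunoblotted for phospho-SMAD1/5/8, with total SMAD1 and α-tubulin as loading controls. Bands were quantitated by phosphorimager.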

Mus musculus [4] = organism: Mus musculus; assay: Inhibition of activin receptor-mediated Smad-2 phosphorylation in activin-stimulated mouse PASMC at => 10 uM treated 30 mins before activin challenge measured after 30 mins by immunoblot analysis
Summary of the method: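 PASMCs serum-starved 24 h (0.5% FCS RPMI) were pretreated 30 min with compound at 0.1–20 µM or vehicle. They were then stimulated 30 min with recombinant TGF-β1 or activin A. Phospho-SMAD2 was detected by immunoblot of SDS lysates, and phosphorimager quantification was used.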

Danio rerio [5] = organism: Danio rerio; assay: Toxicity in zebrafish assessed as survivability at 10 uM treated at 3 hrs post-fertilization measured at 48 hrs; type: organism-based; conditions: in vivo
Danio rerio [6] = organism: Danio rerio; assay: Inhibition of BMPR1 in zebrafish assessed as penetrance of mild embryonic axis dorsalization at 10 uM treated at 2 to 8 hrs post-fertilization measured at 48 hrs; design: scale not given: the % may be the effect or the level left; summary of the method: as §1
Mus musculus [7] = organism: Mus musculus; assay: Inhibition of BMPR1-mediated Smad-1 phosphorylation in BMP6-stimulated mouse BMPR2 deficient PASMC at 4 uM treated 30 mins before BMP6 challenge measured after 30 mins by immunoblot analysis; summary of the method: as §2
Danio rerio [8] = organism: Danio rerio; assay: Inhibition of BMPR1 in zebrafish assessed as penetrance of mild embryonic axis dorsalization at 10 uM treated at 4 to 8 hrs post-fertilization measured at 48 hrs; design: scale not given: the % may be the effect or the level left; summary of the method: as §1
Danio rerio [9] = organism: Danio rerio; assay: Inhibition of BMPR1 in zebrafish assessed as penetrance of normal embryonic axis dorsalization at 0.5 uM treated at 3 hrs post-fertilization measured at 48 hrs; design: scale not given: the % may be the effect or the level left
Danio rerio [10] = organism: Danio rerio; assay: Inhibition of BMPR1 in zebrafish assessed as penetrance of mild embryonic axis dorsalization at 0.2 uM treated at 3 hrs post-fertilization measured at 48 hrs; design: scale not given: the % may be the effect or the level left; summary of the method: as §1
Danio rerio [11] = organism: Danio rerio; assay: Inhibition of BMPR1 in zebrafish assessed as penetrance of moderate embryonic axis dorsalization at 10 uM treated continuously from 4 hrs post-fertilization measured after 48 hrs; design: scale not given: the % may be the effect or the level left; summary of the method: as §1
Danio rerio [12] = organism: Danio rerio; assay: Inhibition of BMPR1 in zebrafish assessed as penetrance of mild embryonic axis dorsalization at 10 uM treated at 3 hrs post-fertilization measured at 48 hrs; design: scale not given: the % may be the effect or the level left; summary of the method: as §1
[13] = Inhibition of Sprague-Dawley rat AMPK assessed as inhibition of [33P]ATP utilization after 30 mins by scintillation counting
Danio rerio [14] = organism: Danio rerio; assay: Inhibition of BMPR1 in zebrafish assessed as increase in pax2a expression at 10 uM treated at 12 hrs post-fertilization measured at 48 hrs
Mus musculus [15] = organism: Mus musculus; assay: Inhibition of ALK2-mediated Smad-8 phosphorylation in BMPR2 deficient mouse PASMC at 10 uM by immunoblot analysis
Summary of the method: (§3)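 BMPR-II–deficient mouse PASMCs (RPMI, 10% FBS) transiently transfected with constitutively active ALK2, ALK3 or ALK6 cDNA, or plasmid-only control. Incubated with or without compound (10 µM). Extracts lysed in SDS buffer, run on SDS-PAGE and immunoblotted for phospho-SMAD1/5/8; quantitated by phosphorimager.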

Danio rerio [16] = organism: Danio rerio; assay: Inhibition of BMPR1 in zebrafish assessed as penetrance of moderate embryonic axis dorsalization at 10 uM treated at 2 to 6 hrs post-fertilization measured at 48 hrs; design: scale not given: the % may be the effect or the level left; summary of the method: as §1
Mus musculus [17] = organism: Mus musculus; assay: Inhibition of ALK6-mediated Smad-5 phosphorylation in BMPR2 deficient mouse PASMC at 10 uM by immunoblot analysis; summary of the method: as §3
Mus musculus [18] = organism: Mus musculus; assay: Inhibition of BMPR1-mediated Smad-8 phosphorylation in BMP7-stimulated mouse PASMC at 4 uM treated 30 mins before BMP7 challenge measured after 30 mins by immunoblot analysis
Summary of the method: (§4)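 Wild-type mouse PASMCs were kept in RPMI with 0.5% FCS for 24 h. They were preincubated with compound or vehicle for 30 min, then stimulated for 30 min with recombinant BMP2, BMP4, BMP6 or BMP7 at 10 ng ml−1. Lysates in SDS buffer were immunoblotted with anti-phospho-SMAD1/5/8. Total SMAD1 and α-tubulin served as loading controls, and bands were quantified by phosphorimager.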

Danio rerio [19] = organism: Danio rerio; assay: Inhibition of BMPR1 in zebrafish assessed as increase in myod expression at 10 uM treated at 12 hrs post-fertilization measured at 48 hrs
HepG2 = assay: Inhibition of BMPR1-mediated hepcidin mRNA expression in BMP2-stimulated human HepG2 cells at 10 uM treated 30 mins before BMP2 challenge measured after 16 hrs by qRT-PCR analysis; type: cell-based
Danio rerio [20] = organism: Danio rerio; assay: Inhibition of BMPR1 in zebrafish assessed as severity of embryonic axis dorsalization at 10 uM treated continuously from 4 hrs post-fertilization measured after 48 hrs; design: scale not given: the % may be the effect or the level left
Danio rerio [21] = organism: Danio rerio; assay: Inhibition of BMPR1 in zebrafish assessed as penetrance of moderate embryonic axis dorsalization at 0.2 uM treated at 3 hrs post-fertilization measured at 48 hrs; design: scale not given: the % may be the effect or the level left; summary of the method: as §1
Danio rerio [22] = organism: Danio rerio; assay: Inhibition of BMPR1 in zebrafish assessed as penetrance of moderate embryonic axis dorsalization at 10 uM treated continuously from 6 hrs post-fertilization measured at 48 hrs; design: scale not given: the % may be the effect or the level left; summary of the method: as §1
Danio rerio [23] = organism: Danio rerio; assay: Inhibition of BMPR1 in zebrafish assessed as penetrance of normal embryonic axis dorsalization at 7.5 uM treated at 3 hrs post-fertilization measured at 48 hrs; design: scale not given: the % may be the effect or the level left
Danio rerio [24] = organism: Danio rerio; assay: Inhibition of BMPR1 in zebrafish assessed as severity of embryonic axis dorsalization at 10 uM treated continuously from 10 hrs post-fertilization measured at 48 hrs; design: scale not given: the % may be the effect or the level left
Danio rerio [25] = organism: Danio rerio; assay: Inhibition of BMPR1 in zebrafish assessed as penetrance of mild embryonic axis dorsalization at 10 uM treated at 2 to 6 hrs post-fertilization measured at 48 hrs; design: scale not given: the % may be the effect or the level left; summary of the method: as §1
Mus musculus [26] = organism: Mus musculus; assay: Inhibition of BMPR1-mediated Smad-8 phosphorylation in BMP6-stimulated mouse PASMC at 4 uM treated 30 mins before BMP6 challenge measured after 30 mins by immunoblot analysis; summary of the method: as §4
Hep 3B2 = assay: Inhibition of BMPR1-mediated hepcidin mRNA expression in IL6-stimulated human Hep3B cells at 10 uM treated 30 mins before IL6 challenge measured after 6 hrs by qRT-PCR analysis; type: cell-based
Summary of the method: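 Hep3B cells were incubated in α-MEM with 1% FCS for 6 h, with human IL-6 (100 ng ml−1) or without, together with compound or vehicle. After Trizol RNA extraction, hepcidin and Id1 mRNA were quantified by qRT-PCR. Values were normalised to 18S rRNA or β-actin mRNA, and measurements were in triplicate.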

## c1cc(-c2cnn3cc(-c4ccc(OCCN5CCCCC5)cc4)cnc23)ccn1 [DORSOMORPHIN]
Danio rerio [1]
  Activity: 0%
Danio rerio [2]
  Activity: 19%
Mus musculus [3]
  inhibition: Active
Mus musculus [4]
  inhibition: Active
Danio rerio [5]
  Activity: Non-toxic
Danio rerio [6]
  Activity: 0%
Mus musculus [7]
  inhibition: Active
Danio rerio [8]
  Activity: 65%
Danio rerio [9]
  Activity: 100%
Danio rerio [10]
  Activity: 0%
Danio rerio [11]
  Activity: 100%
Danio rerio [12]
  Activity: 3%
[13]
  Ki: 10 µM
Danio rerio [14]
  Activity: Active
Mus musculus [15]
  inhibition: Active
Danio rerio [16]
  Activity: 44%
Mus musculus [17]
  inhibition: Active
Mus musculus [18]
  inhibition: Active
Danio rerio [19]
  Activity: Active
HepG2
  inhibition: Active
Danio rerio [20]
  Activity: 0%
Danio rerio [21]
  Activity: 0%
Danio rerio [22]
  Activity: 78%
Danio rerio [23]
  Activity: 0%
Danio rerio [24]
  Activity: 0%
Danio rerio [25]
  Activity: 17%
Mus musculus [26]
  inhibition: Active
Hep 3B2
  inhibition: Active
